Source: PubChem BioAssay (several laboratories)
An excerpt weighted towards active compounds, which were near 3.7% of everything screened.
ROMK primary: ROMK potassium channel modulators, primary screen, cell-based, thallium flux, MLSMR library. B-score at 10 µM. ATP-sensitive inward rectifier potassium channel 1 (Homo sapiens), P48048. Tet-inducible ROMK, thallium flux fluorescence; actives lie on both sides. 130,000 compounds, 2% hits;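 active means signal ratio slope over the read window, or its plate-corrected B-score, at least 3 SD from the plate mean, either direction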;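 further: B-score of the F/F0 ratio slope over 7 to 12 s after thallium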
MT stabilize HCS: microtubule stabilizers in HeLa cells, primary screen, imaging, high-content imaging; % tubulin-high responders, % at 10 µM; 200,000 compounds, 0.83% hits; HeLa tubulin immunostaining HCS, 24 h; share of cells brighter than vehicle mean+2SD;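 active means plate Z-score above 3 for both tubulin-high and condensed-nucleus cell shares, with cell loss under 80%, at 10 µM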;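 further: anti alpha tubulin signal scored within the nucleus-defined area of each cell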
KCC2 mod: KCC2 cotransporter modulators, thallium flux, primary screen, cell-based, HEK293 KCC2, FluoZin-2 fluorescence, MLSMR | Solute carrier family 12 member 5 (Homo sapiens), Q9H2X9 | KCC2 cells, thallium flux FluoZin-2 fluorescence | B-score of Tl+ flux slope (higher = more flux/activation; lower = inhibition) at 10 µM | 190,000 compounds, 2.2% hits | AID 1456, 2008;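 active means thallium flux slope and its plate-corrected score both differing from the plate sample mean at a set confidence after two filtering rounds, in either direction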;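 further: slope of fluorescence scaled to starting intensity during 10 to 20 s after thallium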
Target sequence (Q9H2X9 whole entry, looked up): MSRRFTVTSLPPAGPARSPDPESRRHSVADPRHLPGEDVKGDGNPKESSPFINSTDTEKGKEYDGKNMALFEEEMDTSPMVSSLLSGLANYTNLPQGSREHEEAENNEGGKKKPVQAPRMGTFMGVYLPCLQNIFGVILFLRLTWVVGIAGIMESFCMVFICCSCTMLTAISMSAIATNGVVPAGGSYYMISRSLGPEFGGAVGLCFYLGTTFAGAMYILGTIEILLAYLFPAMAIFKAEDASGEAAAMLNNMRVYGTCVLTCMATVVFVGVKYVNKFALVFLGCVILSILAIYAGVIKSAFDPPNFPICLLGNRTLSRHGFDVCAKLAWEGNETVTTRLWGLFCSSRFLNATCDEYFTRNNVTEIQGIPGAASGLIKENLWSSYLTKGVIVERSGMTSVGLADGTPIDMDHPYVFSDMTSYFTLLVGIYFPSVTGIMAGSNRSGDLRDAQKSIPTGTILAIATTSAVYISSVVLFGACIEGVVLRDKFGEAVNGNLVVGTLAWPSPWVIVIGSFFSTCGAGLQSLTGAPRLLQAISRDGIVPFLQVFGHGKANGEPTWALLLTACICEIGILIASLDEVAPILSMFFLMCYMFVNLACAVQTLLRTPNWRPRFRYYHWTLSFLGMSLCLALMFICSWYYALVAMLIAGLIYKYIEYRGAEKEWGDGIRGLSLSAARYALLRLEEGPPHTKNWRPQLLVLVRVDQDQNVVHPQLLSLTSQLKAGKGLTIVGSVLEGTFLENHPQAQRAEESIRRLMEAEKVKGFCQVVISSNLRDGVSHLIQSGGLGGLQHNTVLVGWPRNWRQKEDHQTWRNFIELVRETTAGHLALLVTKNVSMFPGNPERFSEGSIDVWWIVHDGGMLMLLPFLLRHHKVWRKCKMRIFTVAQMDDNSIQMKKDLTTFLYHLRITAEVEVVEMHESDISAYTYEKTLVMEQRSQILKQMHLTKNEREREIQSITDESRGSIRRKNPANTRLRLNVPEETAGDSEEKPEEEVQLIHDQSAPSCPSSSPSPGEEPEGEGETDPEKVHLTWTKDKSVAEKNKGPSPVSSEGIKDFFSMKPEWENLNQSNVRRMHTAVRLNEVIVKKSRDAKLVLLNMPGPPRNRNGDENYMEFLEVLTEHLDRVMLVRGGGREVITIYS
DTT redox prof: compounds producing H2O2 with reducing agent – biochemical, NIH compound library profiling, artefact control for MLSCN library redox annotation, primary screen | DTT-dependent redox cycling H2O2, phenol red/HRP absorbance; 100% = 100 µM peroxide control, 0% = buffer | activation, % at 10 µM | 200,000 compounds, 0.03% hits;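 active means activation of at least 50% relative to the plate's high and low controls in the primary single-dose screen; inactive means activation below 50%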;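 further: compound incubated with DTT at 0.8 mM final as the reducing agent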
bCat nuc transl: modulators of beta-catenin nuclear translocation, primary screen, imaging, HeLa cells, immunofluorescence, high-content; nuclear translocation activity, % at 5 µM; 190,000 compounds, 0.3% hits;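 active means nuclear translocation activity above 50% at 5 µM, with a well cell count of 50 or more; inconclusive means wells under 50 cells across six images, flagged as toxic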;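 further: per-cell ratio of nuclear to cytoplasmic median beta-catenin stain intensity; plate controls were DMSO negative control for no effect and GSK-3 inhibitor IX positive control for full effect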
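Technique: fluorescence imaging of beta-catenin antibody stain plus DAPI / Material: human HeLa cell line / Incubation: compound treatment 24 h, 37°C, 5% CO2 / Read-out basis: % activation of per-cell nuclear versus cytoplasmic median beta-catenin signal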
KCC2 secondary: KCC2 modulators in sodium-free buffer, confirmation, cell-based, HEK293 KCC2, thallium flux, secondary assay; 3,700 compounds, 15% hits; FluoZin2 fluorescence; active compounds read high; AID 1713, 2009; normalised thallium flux (F/F0 slope) at 10 µM; shares compounds with KCC2 mod;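 active means thallium flux slope above the same plate's solvent-only control mean plus 3 SD; inconclusive means the two replicate wells disagree; inactive means no significant difference from solvent-only control wells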
KCC2 bumet counter: thallium flux persisting under bumetanide in KCC2 cells, confirmation, counter-screen for KCC2 modulator project, cell-based, HEK293 KCC2, FluoZin2, secondary assay 3. AID 1714, 2009. shares compounds with KCC2 mod. 3,700 compounds, 49% hits. HEK293-KCC2 + bumetanide/ouabain; active compounds read high. normalized thallium flux at 10 µM;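 active means thallium entry rate above the same plate's blocked-transporter control wells by more than 3 SD; inconclusive means the two repeat wells disagree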;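 further: raw slope of fluorescence over initial fluorescence between 10 and 20 s after thallium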
KCC2 sec2: KCC2 modulators without ouabain present, confirmation, cell-based, HEK293 KCC2, thallium flux, FluoZin2, secondary assay 2. 3,700 compounds, 23% hits. AID 1715, 2009. shares compounds with KCC2 mod. thallium flux FluoZin2 fluorescence; actives lie on both sides; F/F0 rise rate, 10–20 s post-thallium. normalized thallium flux at 10 µM;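 active means thallium flux slope more than 3 SD above or below the plate's solvent-only control mean, mostly below; inconclusive means the two repeat wells disagreed; inactive means no significant shift from solvent-only controls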;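 further: raw slope with 0.1% DMSO as baseline and bumetanide as block control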
HEK counter1: thallium flux modulation in parental HEK cells, confirmation, counter-screen for KCC2 modulator project, cell-based, counterscreen 1. shares compounds with KCC2 mod. HEK293 parental cells, thallium flux FluoZin2, ouabain; baseline-ratio fluorescence slope, 10–20 s after thallium. thallium flux rate (normalised fluorescence) at 10 µM. 3,700 compounds, 46% hits. AID 1716, 2009;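 active means thallium flux rate significantly above the same plate's solvent-only control wells, beyond their mean plus 3 SD; inconclusive means the two replicate wells gave conflicting results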
KCC2 ouabain: KCC2 inhibitors and activators, ouabain retest, confirmation, HEK-KCC2 cells; AID 1717, 2009; shares compounds with KCC2 mod; 3,700 compounds, 48% hits; HEK293-KCC2, thallium flux FluoZin2 fluorescence; bidirectional: low = inhibitor, high = activator; raw Tl+ flux slope (below DMSO = inhibition, above = activation) at 10 µM;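 active means thallium flux slope beyond 3 SD from same-plate DMSO control mean in most replicates, usually higher, sometimes lower; inconclusive means repeat tests gave conflicting results; inactive means no significant difference from controls in most replicates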;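 further: slope of initial-normalized fluorescence between seconds 10 and 20 after thallium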
HEK293 Tl flux2: native HEK Tl+ uptake effects, second counter-screen – HEK cells, counterscreen 2, counter-screen for KCC2 modulator project, confirmation; shares compounds with KCC2 mod; HEK293 parental, thallium flux FluoZin-2 fluorescence slope; thallium flux slope at 10 µM; 3,700 compounds, 33% hits; AID 1718, 2009;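 active means thallium flux slope above the same plate's solvent-control mean plus 3 SD in both duplicate wells; inconclusive means duplicate wells that disagreed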;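 further: run without ouabain in cells lacking the KCC2 cotransporter; slope of fluorescence scaled to its starting value between 10 and 20 s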
The depositor's hits bear a star; ? = inconclusive; . = no result given.

SMILES	ROMK primary	MT stabilize HCS	KCC2 mod	DTT redox prof	bCat nuc transl	KCC2 secondary	KCC2 bumet counter	KCC2 sec2	HEK counter1	KCC2 ouabain	HEK293 Tl flux2
COc1ccc(-c2cc(C(=O)OCC(=O)c3c(N)n(C)c(=O)n(C)c3=O)c3ccccc3n2)cc1	0.09	12	-4.8*	0	0	0.0087	0.0058	0.029	0.0071	0.021	?
Clc1ccc(-c2nn3c(-c4ccccc4)nnc3s2)cc1	.	4	-1.6	1	1	.	.	.	.	.	.
Cc1ccc(OCCSc2ncnc3sc(C)c(C)c23)cc1C	.	1	.	-2	0	0.014*	0.042*	0.033	?	?	0.013*
COCc1nnc(NC(=O)CSc2ccccc2)s1	-0.56	3	-4.8*	1	-2	0.008	0.0057	0.036	0.0044	0.021	0.011
Cn1c(C(=O)O)cc2c(=O)n3ccccc3nc21	.	.	-0.39	.	0	.	.	.	.	.	.
CC(C)NC(=O)CC1C(=O)N(Cc2ccccc2)C(C)c2nc3ccccc3n21 (configuration not stated)	-0.13	2	0.6	2	5	.	.	.	.	.	.
Cc1cc(C)n(CC(=O)c2ccccc2)c(=O)c1C#N	0.33	5	-0.42	-2	1	0.015	0.0048	0.028	0.0076	0.017	0.01
C=CCNC(=S)NC(=O)c1csc([N+](=O)[O-])c1	.	.	5.9*	.	-1	0.0092	0.02*	0.03	0.0097*	?	0.0097
Cc1ccc(Cn2nnc3c(=O)n(CC(=O)NCc4ccco4)cnc32)cc1	-0.22	5	-2.9*	1	5	0.0073	0.0039	?	?	0.015*	0.01
CN(c1ccc(OCC(=O)NCc2cccnc2)cc1)S(=O)(=O)c1ccc(Cl)cc1	-0.5	5	0.074	-3	10	.	.	.	.	.	.
CC1(C)Cc2nc3oc4c(SCC(N)=O)ncnc4c3cc2CO1	.	.	0.28	.	0	.	.	.	.	.	.
COc1ccccc1N(C)S(=O)(=O)c1ccc(C(=O)OCC(N)=O)cc1	0.0019	2	2.7	-1	-2	.	.	.	.	.	.
CCCn1c(N)c(C(=O)CSc2nc3ccccc3c(=O)n2Cc2ccccc2)c(=O)[nH]c1=O	-0.011	3	40*	0	2	0.016*	0.08*	0.028	0.026*	0.054*	0.012*
Cc1cccc(NC(=S)NC(=O)c2ccc(Br)o2)c1C	0.12	4	71*	0	-2	0.05*	0.1*	0.054*	0.14*	0.12*	0.057*
O=S(=O)(c1cccs1)N1CCN(Cc2nc3ccccc3s2)CC1	.	4	-0.9	1	.	.	.	.	.	.	.
O=C(Nc1nc(SCc2ccc(F)cc2)ns1)c1ccco1	-0.4	4	-3.7*	0	-2	0.0059	?	0.021*	?	0.012*	0.011
Cc1ccc(-n2ncc3c(SCc4cccc(C)c4)ncnc32)cc1	.	3	6.6*	3	-3	0.0074	0.022*	0.042*	0.022*	0.031*	0.026*
CC(C)(CNC(=S)NCCc1ccccc1)CNC(=S)NCCc1ccccc1	-2.7	2	-5.1*	0	0	0.0076	0.0054	?	0.0058	0.013*	0.0094
S=C(Nc1ccccc1Cl)N(CCN1CCCCC1)Cc1ccco1	-0.35	5	-1.1	0	-1	.	.	.	.	.	.
C=CCNC(=S)N/N=C/c1ccc(C)cc1C	-0.16	3	5.2*	-1	-2	0.012	0.041*	0.035	0.018*	?	?
COc1ccc(Br)c(C(=O)N2CCN(S(=O)(=O)c3cccs3)CC2)c1	.	.	-0.56	.	0	.	.	.	.	.	.
c1ccc(Cn2c(SCc3nc4ccccc4s3)nnc2-c2ccco2)cc1	.	4	-3.4*	2	-1	0.0063	?	0.027*	0.0053*	?	0.0076*
O=C(C1CCN(S(=O)(=O)c2cccc3nsnc23)CC1)N1CCc2ccccc2C1	.	5	-6*	2	0	0.01	0.0068	0.023*	0.008	0.015*	0.011
CC(/C=C(\NC(=O)c1ccccc1)C(=O)N=Nc1c(O)[nH]c2ccc(C)cc12)=C\c1ccccc1	-1.2	2	-0.45	0	-3	.	.	.	.	.	.
CCN(CC(=O)NC(C)C)C(=O)[C@H](C)NC(=O)c1ccc(Br)cc1	0.085	3	0.25	0	1	.	.	.	.	.	.
Cc1cc(C)c(NS(=O)(=O)c2ccc(NC(=O)/C=C/C(=O)O)cc2)c(C)c1	.	2	0.29	0	0	.	.	.	.	.	.
CC(C)(C)C1CCc2sc(C(=O)NNC(=O)CCl)cc2C1 (configuration not stated)	-0.094	12	3.3*	0	0	0.0071	0.017*	0.03	0.017*	?	0.014*
CCOC(=O)c1c(C)c(C(=O)NCc2ccccn2)c(C)n1CC	.	2	8.3*	1	0	0.0062	0.0047	0.032	0.0071	0.019	0.011
